Tested on: L02
Experiment: Cytotoxicity against human L02 cells assessed as effect on cell viability at 40 uM after 24 hrs by MTT assay
Assay type: cell-based
Conditions: l02, 24 h
Method in brief: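 L-02 cells grown in DMEM with 10% FBS at 37 °C and 5% CO2, seeded at 5 × 10^3 cells/well, then settled over 12 h. Compound in DMSO added at 40 μM final (DMSO below 0.4%) for 24 h. MTT (5 mg/mL stock) added for a further 4 h. Formazan dissolved in DMSO and absorbance read at 570 nm.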

Row | Structure (SMILES) | Activity
1 | C[C@H]1C(=O)[C@]2(O)CC(C)(C)C[C@@H]2[C@@]2(C)CC[C@@]12O | Non-Toxic
2 | CC1=C2CC[C@]2(C)[C@]2(O)C(=CC(C)(C)[C@H]2O)C1=O | Non-Toxic
3 | Cc1cc2c(c(C)c1CCO)CC(C)(C)C2 | Non-Toxic
4 | CC1=C2OCC[C@]2(C)[C@H]2CC(C)(C)C=C2C1=O | Non-Toxic
5 | CC1=C2[C@H](O)C[C@]2(C)[C@H]2C[C@](C)(CO)C=C2C1=O | Non-Toxic
6 | Cc1c(O)c2c(c(C)c1CCO)C(=O)C(C)(C)[C@@H]2O | Non-Toxic
7 | CC(=O)OCCc1c(C)c(O)c2c(c1C)[C@@H](O)C(C)(C)C2 | Non-Toxic
8 | CC1=C2[C@H](O)C[C@]2(C)[C@H]2C[C@@](C)(CO)C=C2C1=O | Non-Toxic
9 | CC1=C2[C@H](O)C[C@]2(C)[C@H]2CC(C)(C)C=C2C1=O | Non-Toxic
10 | CC1=C2CC[C@]2(C)[C@H]2C[C@@](C)(CO)C=C2C1=O | Non-Toxic
11 | CC1C(=O)C2=CC(C)(C)C[C@]2(O)[C@@]2(C)CCC12 (some centres not stated) | Non-Toxic
12 | Cc1ccc2c3c1C(=O)OC[C@@]3(C)[C@H](O)C2(C)C | Non-Toxic
13 | Cc1cc2c(c(C)c1CCO)C(=O)C(C)(C)C2 [PTEROSIN Z] | Non-Toxic
14 | CC1=C2CC[C@]2(C)[C@@H]2C(=CC(C)(C)[C@H]2O)C1=O | Non-Toxic
15 | Cc1c(O)c2c(c(C)c1CCO)C(=O)C(C)(C)C2 [ONITIN] | Non-Toxic
16 | CC1C(=O)C2=CC(C)(C)C[C@]2(O)[C@@]2(C)C[C@@H](O)C12 (some centres not stated) | Non-Toxic

Molecular target: Beta-secretase 1 (Homo sapiens) (UniProt P56817)
Experiment: Inhibition of BACE1 (unknown origin) at 0.5 uM using BACE1 substrate measured after 2 hrs by FRET assay relative to control
Conditions: not given

Sequence of Beta-secretase 1 (Homo sapiens) (P56817 whole entry): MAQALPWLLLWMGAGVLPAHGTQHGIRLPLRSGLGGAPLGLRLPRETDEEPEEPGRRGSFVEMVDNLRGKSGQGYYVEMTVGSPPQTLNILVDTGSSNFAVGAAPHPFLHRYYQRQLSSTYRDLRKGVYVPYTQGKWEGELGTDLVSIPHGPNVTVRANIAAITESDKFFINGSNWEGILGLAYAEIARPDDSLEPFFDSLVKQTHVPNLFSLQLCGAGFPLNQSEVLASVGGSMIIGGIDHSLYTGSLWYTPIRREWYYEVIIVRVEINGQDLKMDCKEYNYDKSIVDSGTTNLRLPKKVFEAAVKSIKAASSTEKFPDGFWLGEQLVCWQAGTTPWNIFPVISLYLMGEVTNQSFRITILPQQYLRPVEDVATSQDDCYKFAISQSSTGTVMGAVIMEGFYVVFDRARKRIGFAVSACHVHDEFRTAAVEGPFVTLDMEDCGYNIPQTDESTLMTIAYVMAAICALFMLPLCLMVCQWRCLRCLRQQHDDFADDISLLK

Row | inhibition [%] | Structure (SMILES)
17 | 38.6 | C[C@@]1(c2cc(-c3cncnc3)c(F)cc2F)CCSC(N)=N1

Reference: ChEMBL document CHEMBL4145578, “Protoilludane, Illudalane, and Botryane Sesquiterpenoids from the Endophytic Fungus Phomopsis sp. TJ507A” (J Nat Prod, 2018)
